Reference: article PMC9311154 (British Journal of Clinical Pharmacology, 2022)
Values joined by “and” are separate entries in the source; they are usually repeats but may differ in a detail not shown here. Equal values may be shown once. “Also recorded” adds a separate entry of the source. Read-outs that look alike come from different tables or passages of the source. Marks after values point to notes of the source that are not given here.

What was measured:
[1] = Safety and tolerability; type: in vivo, human
How it was run: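 Randomised, single-blind, placebo-controlled dose escalation in healthy men, 36 on active and 12 on placebo. Adverse events counted as treatment-emergent if they began or worsened after first study medication, up to 7 days post-treatment. Also assessed: physical examination, vital signs, 12-lead ECG and clinical laboratory tests. All participants dosed at least once were analysed descriptively.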

[2] = BAY 2433334 pharmacokinetics in plasma and urine, Parts A and B; type: in vivo, human; conditions: for tmax: median (range)
[3] = animal models; cited from earlier work
[4] = tested on: activated partial thromboplastin time (aPTT); assay: aPTT; type: in vivo, human
[5] = tested on: activated partial thromboplastin time (aPTT); conditions: whole blood or plasma, in vitro and ex vivo; cited from earlier work
[6] = tested on: FXI; assay: FXI concentration; type: in vivo, human; conditions: compared with placebo
How it was run: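 Healthy men randomised to the oral test compound (25/50/100 mg once daily or 25 mg twice daily) or placebo. Single dose day 1, washout days 2–3, repeat dosing days 4–11, final dose day 12, after an overnight fast of at least 10 h on profiling days. FXI concentration measured by microtitre-plate ELISA with polyclonal antibodies. Descriptive summary only.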

[7] = tested on: prothrombin time (PT); assay: Prothrombin time; type: in vivo, human; conditions: compared with placebo
[8] = Safety and tolerability; type: in vivo, human; remark: listed apart in the source
[9] = tested on: C1 esterase inhibitor; assay: C1 esterase inhibitor activity; type: in vivo, human; conditions: compared with placebo
How it was run: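 Healthy men given the oral test compound (25, 50 or 100 mg once daily, or 25 mg twice daily) or placebo: single dose on day 1, washout days 2–3, dosing days 4–11, once-daily dose day 12. C1 esterase inhibitor activity measured in plasma by chromogenic substrate kit on a coagulation analyser, per manufacturer's instructions. Summarised descriptively, with no prespecified formal statistics.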

[10] = multiple once‐daily dosing for 9 consecutive days
[11] = 25 mg multiple dose + midazolam
[12] = 25 mg treatment sequence, Total (N = 24)
[13] = 75 mg multiple dose + midazolam
[14] = 75 mg treatment sequence, Total (N = 24)

## CC[C@@H](C(=O)Nc1ccc(C(N)=O)c(F)c1)n1cc(OC)c(-c2cc(Cl)ccc2-n2cc(C(F)(F)F)nn2)cc1=O [BAY 2433334]
[1]; 25 mg BID
  Adverse event(s) of special interest: Bleeding: 0 Number (%)
  Any adverse event(s) of special interest: 1 (11.1%) Number (%)
  Any study drug‐related adverse event(s): 0 Number (%)
  Any study procedure‐related adverse event(s): 2 (22.2%) Number (%)
  TEAE: Medical device site urticaria: 1 (11.1%) Number (%)
[1]; 25 mg BID, Glutamate dehydrogenase increased
  Adverse event(s) of special interest: Investigations: 1 (11.1%) ^e Number (%)
[1]; 25 mg OD
  Adverse event(s) of special interest: Bleeding: 0 Number (%)
  Any adverse event(s) of special interest: 1 (11.1%) Number (%)
  Any study drug‐related adverse event(s): 0 Number (%)
  Any study procedure‐related adverse event(s): 1 (11.1%) Number (%)
  TEAE: Medical device site urticaria: 0 Number (%)
[1]; 25 mg OD, Amylase increased
  Adverse event(s) of special interest: Investigations: 1 (11.1%) ^c Number (%)
[1]; 50 mg OD
  Adverse event(s) of special interest: Bleeding: 0 Number (%)
  Any adverse event(s) of special interest: 1 (11.1%) Number (%)
  Any study drug‐related adverse event(s): 0 Number (%)
  Any study procedure‐related adverse event(s): 3 (33.3%) Number (%)
  TEAE: Medical device site urticaria: 0 Number (%)
[1]; 50 mg OD, Lipase increased
  Adverse event(s) of special interest: Investigations: 1 (11.1%) ^d Number (%)
[1]; 100 mg OD
  Adverse event(s) of special interest: Bleeding: 0 Number (%)
  Any adverse event(s) of special interest: 1 (11.1%) Number (%)
  Any study procedure‐related adverse event(s): 1 (11.1%) Number (%)
  TEAE: Medical device site urticaria: 1 (11.1%) Number (%)
[1]; 100 mg OD, Headache
  Any study drug‐related adverse event(s): 2 Number (%) and 2 (22.2%) ^b Number (%)
[1]; 100 mg OD, Lipase increased
  Adverse event(s) of special interest: Investigations: 1 (11.1%) ^d Number (%)
[1]; Parts A or B
  Adverse events leading to discontinuation: No adverse events leading to discontinuation
[1]; Total BAY 2433334 (n = 36)
  Adverse event(s) of special interest: Bleeding: 0 Number (%)
  Adverse event(s) of special interest: Investigations: 4 (11.1%) Number (%)
  Any adverse event(s) of special interest: 4 (11.1%) Number (%)
  Any study drug‐related adverse event(s): 2 (5.6%) Number (%)
  Any study procedure‐related adverse event(s): 7 (19.4%) Number (%)
  TEAE: Medical device site urticaria: 2 (5.6%) Number (%)
[1]; all study parts
  Adverse events related to bleeding: no clinically relevant adverse events related to bleeding
  Serious adverse events: no serious adverse events were reported
  Tolerability: well tolerated
[1]; other than the anticipated prolongation of aPTT
  Effects on vital signs, ECG or clinical laboratory investigations: No clinically relevant effects
[2]; 25–100 mg OD, single and multiple dosing, Part A
  Dose proportionality of AUC and Cmax in plasma: dose proportional; also recorded: appeared to increase dose proportionally
[2]; after multiple dosing
  arithmetic mean renal elimination (%AE,ur) of unchanged drug: 10.1–13.5%
[2]; after once‐daily administration
  RLIN, range: 1.03–1.08
[2]; after single‐dose administration
  arithmetic mean renal elimination (%AE,ur) of unchanged drug: 7.61–13.4 % of the dose
[2]; day 1
  geometric mean terminal half‐life (t1/2), range across treatment groups: 14.0 to 15.9 h
[2]; day 1, 25 mg BID group
  tmax: 3.00 (1.00–5.98) h
[2]; day 1, 25 mg OD
  tmax: 2.00 (1.48–5.98) h
[2]; day 1, 50 mg OD
  tmax: 2.00 (0.750–4.00) h
[2]; day 1, 100 mg OD
  tmax: 3.97 (1.47–6.00) h
[2]; day 1, across treatment groups
  apparent oral clearance, geometric means: 3.68 to 4.09 L/h
[2]; day 1, all treatment groups
  median time to Cmax, range across treatment groups: 2.00 to 3.97 h
[2]; day 12, 25 mg BID
  tmax: 1.50 (1.00–6.00) h
[2]; day 12, 25 mg OD
  tmax: 4.00 (1.00–6.03) h
[2]; day 12, 50 mg OD
  tmax: 3.00 (0.750–6.05) h
[2]; day 12, 100 mg OD
  tmax: 4.00 (1.50–6.00) h
[2]; day 12, across treatment groups
  apparent oral clearance, geometric means: 3.39 to 4.04 L/h
[2]; day 12, after multiple dosing
  mean terminal half‐life (t1/2), range across treatment groups: 15.8 to 17.8 h
[2]; day 12, once‐daily dosing
  median time to Cmax, range across once‐daily groups: 3.00 to 4.00 h
[2]; [10]
  RAAUC geometric mean, range: 1.50–1.72
  RACmax geometric mean, range: 1.41–1.63
[3]
  Reduction in thrombus weight: dose‐dependent reductions
[4]; Parts A and B
  Prolongation of aPTT: dose‐dependent prolongation
[4]; after dosing
  first time point at which prolongation of aPTT was apparent: 30 min
[4]; in vivo
  time of maximal aPTT prolongation after dosing: approximately 4 h
[5]
  Prolongation of aPTT: concentration‐dependent prolongation
[6]
  Effect on FXI concentrations: no significant effect
[7]
  Effect on PT (absolute and INR values): no effect
[8]; [11]
  Adverse event(s) of special interest: 0 Number (%)
  Study drug‐related adverse event(s): 0 Number (%)
  Study procedure‐related adverse event(s): 0 Number (%)
[8]; 25 mg multiple dose alone
  Adverse event(s) of special interest: 0 Number (%)
  Study drug‐related adverse event(s): 0 Number (%)
  Study procedure‐related adverse event(s): 1 (4.2%) Number (%)
[8]; 25 mg single dose + midazolam
  Adverse event(s) of special interest: 0 Number (%)
  Study drug‐related adverse event(s): 0 Number (%)
  Study procedure‐related adverse event(s): 0 Number (%)
[8]; [12]
  Adverse event(s) of special interest: 0 Number (%)
  Study drug‐related adverse event(s): 0 Number (%)
  Study procedure‐related adverse event(s): 4 (16.7%) Number (%)
[8]; [13]
  Adverse event(s) of special interest: 0 Number (%)
  Study drug‐related adverse event(s): 0 Number (%)
[8]; 75 mg multiple dose alone
  Adverse event(s) of special interest: 0 Number (%)
  Study drug‐related adverse event(s): 0 Number (%)
  Study procedure‐related adverse event(s): 0 Number (%)
[8]; 75 mg single dose + midazolam
  Adverse event(s) of special interest: 0 Number (%)
  Study drug‐related adverse event(s): 0 Number (%)
  Study procedure‐related adverse event(s): 0 Number (%)
[8]; [14]
  Adverse event(s) of special interest: 0 Number (%)
  Study drug‐related adverse event(s): 0 Number (%)
  Study procedure‐related adverse event(s): 2 (8.3%) Number (%)
[8]; Part C
  Study drug‐related TEAEs: No study drug‐related TEAEs
[8]; Part C, 75 mg
  Participants who discontinued study medication because of TEAEs: 2 participants
[9]
  Effect on complement C1 esterase inhibitor activity: no significant effect
